The values that follow come from ChEMBL document CHEMBL1146898, “Synthesis and immunostimulatory activity of 8-substituted amino 9-benzyladenines as potent Toll-like receptor 7 agonists” (Bioorg Med Chem Lett, 2006).

Experiment [1] deals with PBMC. The experiment can be described thus: Maximal IFNalpha production in human PBMC at 10 uM. It counts as functional. The gist of the method:
(§1)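 Ficoll-Hypaque-isolated human PBMC were held in RPMI 1640 with 10% FBS, L-glutamine and pen/strep, 10⁶ cells/well. They were treated for 24 h with a compound dilution series going down to 10 nM. Supernatant IFN-α was read by Luminex bead assay. Data are a composite of three donors. EC₅₀ came from non-linear regression curve fit.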

Experiment [2] relates to PBMC. The experiment can be described thus: Induction of IFNalpha production in human PBMC. Format: functional, cell-based. The gist of the method:
as §1

Experiment [3] concerns Macrophage. The experiment can be described thus: Induction of TNFalpha production in macrophages of TLR7 knockout mouse. Format: functional, cell-based.
Experiment [4] concerns Macrophage. Nature of the experiment: Induction of IL12 production in macrophages of TLR7 knockout mouse. It counts as functional, cell-based.
Experiment [5] relates to Macrophage. The experiment can be described thus: Induction of IL6 production in macrophages of TLR7 knockout mouse. It counts as functional, cell-based.
Experiment [6] relates to PBMC. The experiment can be described thus: Induction of IFNalpha production in human PBMC at 1 uM. It counts as functional. The gist of the method:
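Donor PBMC from blood bank isolated over Ficoll-Hypaque and kept in RPMI 1640 with 10% FBS, L-glutamine and penicillin/streptomycin. 10⁶ cells/well were stimulated with compound at single final concentration for 24 h (37 °C, 5% CO₂). Supernatant IFN-α was measured by Luminex multicytokine bead kit. Values are a composite across several healthy donors.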

Calls of active or inactive are those of the source. No cut-off for these calls is given here.

As to `CCNc1nc2c(N)nc(OCCOC)nc2n1Cc1ccccc1`, the Activity in experiment [1] came to 141 pg/mL; in experiment [6] it was 80.3 pg/mL. The same compound had a concentration giving a half-maximal response (EC50) in experiment [2] of 4.42 µM. Besides, the result in experiment [3], in experiment [4] and in experiment [5] was inactive.
As for `COCCOc1nc(N)c2nc(NCCc3ccccc3)n(Cc3ccccc3)c2n1`, the Activity in experiment [6] was found to be 1.33 pg/mL.
Consider `COCCOc1nc(N)c2nc(N3CCOCC3)n(Cc3ccccc3)c2n1`, for which the Activity in experiment [6] was determined as 0.41 pg/mL.
On to `COCCOc1nc(N)c2nc(NCCN3CCOCC3)n(Cc3ccccc3)c2n1`, for which the results for the Activity in experiment [1] and in experiment [6] were 176 pg/mL and 110.48 pg/mL, respectively. The compound also registered a concentration giving a half-maximal response (EC50) in experiment [2] of 0.79 µM. Also, the outcome in experiment [3], in experiment [4] and in experiment [5] was inactive.
Take `CCOC(=O)Nc1nc2c(N)nc(OCCOC)nc2n1Cc1ccccc1`: the Activity in experiment [6] is 1.03 pg/mL.
With `COCCOc1nc(N)c2[nH]c(=O)n(Cc3ccccc3)c2n1`, the Activity in experiment [1] worked out at 220 pg/mL; in experiment [6], 418 pg/mL. Also, the EC50 in experiment [2] came to 0.14 µM.
As to `CCCNc1nc2c(N)nc(OCCOC)nc2n1Cc1ccccc1`, in experiment [6], the Activity came out at 8.8 pg/mL.
Turning to `COCCOc1nc(N)c2nc(N(CCO)CCO)n(Cc3ccccc3)c2n1`, the Activity in experiment [6] was 0.82 pg/mL.
On to `COCCOc1nc(N)c2nc(NCCCO)n(Cc3ccccc3)c2n1`, for which the results for the Activity in experiment [1] and in experiment [6] were 206 pg/mL and 113.18 pg/mL, respectively. Moreover, in experiment [2], the concentration for a half-maximal effect (EC50) turned out to be 3.2 µM. Further, the result in experiment [3], in experiment [4] and in experiment [5] was inactive.
With `COCCOc1nc(N)c2nc(N)n(Cc3ccccc3)c2n1`, the Activity in experiment [1] was 132 pg/mL. The compound also returned an EC50 in experiment [2] above 10 µM.
As to `CCCCNc1nc2c(N)nc(OCCOC)nc2n1Cc1ccccc1`, the Activity in experiment [6] came out at 0.73 pg/mL.
Take `COCCOc1nc(N)c2nc(NN)n(Cc3ccccc3)c2n1`: in experiment [6], the Activity was determined as 0.21 pg/mL.
Regarding `COCCOc1nc(N)c2nc(NCCO)n(Cc3ccccc3)c2n1`, the Activity in experiment [1] amounted to 168 pg/mL; in experiment [6] it was 99.21 pg/mL. The compound further returned a 50% effective concentration (EC50) in experiment [2] of 5.33 µM. In addition, the result in experiment [3], in experiment [4] and in experiment [5] was inactive.
